Assay results as given in ChEMBL document CHEMBL4393708, “Pyridinylimidazoles as dual glycogen synthase kinase 3β/p38α mitogen-activated protein kinase inhibitors” (Eur J Med Chem, 2019).

Columns and labels:
[1] = target: Fibroblast growth factor receptor 2 (Homo sapiens) (UniProt P21802); experiment: Inhibition of human recombinant FGFR2 at 1 uM using Ulight-CAGAGAIETDKEYYTVKD as substrate measured after 15 mins in presence of ATP by LANCE assay relative to control
Summary of the method: (§1)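 Kinase panel run by an outside provider (Eurofins Cerep) in a LANCE assay, single test concentration of 1 µM, results as percent inhibition.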

[2] = target: Serine/threonine-protein kinase PAK 2 (Homo sapiens) (UniProt Q13177); experiment: Inhibition of human recombinant PAK2 at 1 uM using Ulight-RRRSLLE as substrate measured after 60 mins in presence of ATP by LANCE assay relative to control; summary of the method: as §1
[3] = target: High affinity nerve growth factor receptor (Homo sapiens) (UniProt P04629); experiment: Inhibition of human recombinant TRKA at 1 uM using Ulight-Poly GAT[EAY(1:1:1)]n as substrate measured after 10 mins in presence of ATP by LANCE assay relative to control; summary of the method: as §1
Chain of High affinity nerve growth factor receptor (Homo sapiens) (P04629 33-796 limits assumed): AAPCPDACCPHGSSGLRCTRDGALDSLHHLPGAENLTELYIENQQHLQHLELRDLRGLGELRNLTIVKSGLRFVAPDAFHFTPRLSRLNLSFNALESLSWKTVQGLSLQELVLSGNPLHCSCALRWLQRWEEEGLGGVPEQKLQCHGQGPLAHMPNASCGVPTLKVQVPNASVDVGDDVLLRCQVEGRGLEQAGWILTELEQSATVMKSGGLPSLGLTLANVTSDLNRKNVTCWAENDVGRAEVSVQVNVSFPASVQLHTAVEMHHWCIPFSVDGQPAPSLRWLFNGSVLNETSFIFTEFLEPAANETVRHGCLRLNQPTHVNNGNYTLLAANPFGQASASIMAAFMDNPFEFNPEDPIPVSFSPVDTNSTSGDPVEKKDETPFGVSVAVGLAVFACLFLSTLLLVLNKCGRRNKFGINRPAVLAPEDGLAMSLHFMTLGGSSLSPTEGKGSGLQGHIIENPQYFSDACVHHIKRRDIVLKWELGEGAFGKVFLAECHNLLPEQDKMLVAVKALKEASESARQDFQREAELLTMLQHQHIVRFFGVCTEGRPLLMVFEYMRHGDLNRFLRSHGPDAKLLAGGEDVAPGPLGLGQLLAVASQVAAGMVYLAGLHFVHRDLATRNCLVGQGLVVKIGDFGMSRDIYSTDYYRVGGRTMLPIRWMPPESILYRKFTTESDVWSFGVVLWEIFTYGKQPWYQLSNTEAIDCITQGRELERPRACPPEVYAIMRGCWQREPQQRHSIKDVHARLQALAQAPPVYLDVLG

Chain of Serine/threonine-protein kinase PAK 2 (Homo sapiens) (Q13177 whole entry): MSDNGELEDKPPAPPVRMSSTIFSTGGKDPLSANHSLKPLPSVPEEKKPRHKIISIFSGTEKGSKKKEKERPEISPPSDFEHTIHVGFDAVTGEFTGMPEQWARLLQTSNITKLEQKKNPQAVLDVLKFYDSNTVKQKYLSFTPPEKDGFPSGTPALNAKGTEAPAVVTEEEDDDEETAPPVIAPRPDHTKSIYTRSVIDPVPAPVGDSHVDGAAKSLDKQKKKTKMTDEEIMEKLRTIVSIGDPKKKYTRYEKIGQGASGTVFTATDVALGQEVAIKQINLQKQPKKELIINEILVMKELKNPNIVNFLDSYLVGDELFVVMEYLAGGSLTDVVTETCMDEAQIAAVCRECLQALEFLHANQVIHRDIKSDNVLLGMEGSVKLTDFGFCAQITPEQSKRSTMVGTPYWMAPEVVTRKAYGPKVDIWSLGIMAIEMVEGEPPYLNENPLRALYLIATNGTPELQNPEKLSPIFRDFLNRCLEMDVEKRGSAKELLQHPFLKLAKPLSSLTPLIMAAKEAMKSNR
Chain of Fibroblast growth factor receptor 2 (Homo sapiens) (P21802 22-821 limits assumed): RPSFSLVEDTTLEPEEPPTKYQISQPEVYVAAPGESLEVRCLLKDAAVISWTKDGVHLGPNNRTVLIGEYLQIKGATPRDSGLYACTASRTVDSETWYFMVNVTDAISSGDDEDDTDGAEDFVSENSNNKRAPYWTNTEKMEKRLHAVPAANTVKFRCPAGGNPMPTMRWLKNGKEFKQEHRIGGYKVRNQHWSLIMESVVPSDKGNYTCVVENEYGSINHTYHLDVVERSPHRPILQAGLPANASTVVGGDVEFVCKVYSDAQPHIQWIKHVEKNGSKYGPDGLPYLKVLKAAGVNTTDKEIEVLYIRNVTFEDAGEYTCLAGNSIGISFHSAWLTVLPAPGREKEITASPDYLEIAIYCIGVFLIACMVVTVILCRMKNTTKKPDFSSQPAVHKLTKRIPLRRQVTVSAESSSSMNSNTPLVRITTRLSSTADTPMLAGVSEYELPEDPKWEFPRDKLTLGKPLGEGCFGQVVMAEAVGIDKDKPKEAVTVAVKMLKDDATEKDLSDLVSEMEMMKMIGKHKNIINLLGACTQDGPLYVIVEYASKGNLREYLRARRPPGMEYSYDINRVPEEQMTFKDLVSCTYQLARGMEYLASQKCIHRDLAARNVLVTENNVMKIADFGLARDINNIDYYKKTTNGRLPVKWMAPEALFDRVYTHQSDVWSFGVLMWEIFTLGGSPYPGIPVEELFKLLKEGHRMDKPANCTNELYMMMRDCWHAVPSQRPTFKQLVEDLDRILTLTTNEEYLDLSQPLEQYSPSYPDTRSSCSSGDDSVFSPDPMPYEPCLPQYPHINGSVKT

Q: Which results are given for `CCc1nc(-c2ccc(F)cc2)c(-c2ccnc(NC(=O)C3CC3)c2)[nH]1`?
A: inhibition [1]: 74.4%; inhibition [2]: 5.58%; inhibition [3]: 10.6%
